Data reported in ChEMBL document CHEMBL3244073, “1,2,4-Triazole amino nucleosides. 1-beta-D-3'-Amino-3'-deoxyribofuranosyl-1,2,4-triazole-3-carboxamide and related nucleosides” (1977).
The source made the active and inactive calls. The calls are words filed in the database; no cut-off is given here.

Assays:
[1] = system: P388; experiment: Cytotoxicity against mouse P388 cells after 72 hrs by hemocytometer-based cell counting method; assay type: functional; conditions: P388, 72 h, read-out: LD50 (the source's name)
In short: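 P-388 mouse lymphoid leukemia cells grown in tissue culture with the nucleoside present; cytotoxicity expressed as the LD50 concentration in µg/mL.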

[2] = system: Human alphaherpesvirus 1; experiment: Antiviral activity against Herpes simplex virus 1 HF assessed as inhibition of virus-induced cytopathogenicity; assay type: functional, organism-based
In short: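 Cytopathogenic effect of HSV-1 strain HF was scored in infected cell cultures exposed to the nucleoside. The procedure was a modified Ehrlich method, as run in earlier work.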

| Structure (SMILES) | CC50 [1] | Activity [2] |
| --- | --- | --- |
| NC(=O)c1ncn([C@@H]2O[C@H](CO)[C@@H](N)[C@H]2O)n1 | > 100 µg/mL | inactive |
| NNC(=O)c1ncn([C@@H]2O[C@H](CO)[C@@H](N)[C@H]2O)n1 | > 100 µg/mL | inactive |
| N[C@H]1[C@@H](O)[C@H](n2cnc(C(=O)NO)n2)O[C@@H]1CO | > 100 µg/mL | inactive |
| NC(=O)c1ncnn1[C@@H]1O[C@H](CO)[C@@H](N)[C@H]1O | > 100 µg/mL | inactive |
| N/C(=N/O)c1ncn([C@@H]2O[C@H](CO)[C@@H](N)[C@H]2O)n1 | > 100 µg/mL | inactive |
| N/N=C(/N)c1ncn([C@@H]2O[C@H](CO)[C@@H](N)[C@H]2O)n1 | > 100 µg/mL | inactive |
